Columns and labels:
rat α2 GlyR = molecular target: T1, rat α2 GlyR (Rattus norvegicus, UniProt P22771); assay: Whole-cell patch-clamp of IGly in HEK-293 cells expressing α2 GlyRs; type: cell-based; details: 10 μM AEA, 5 min sustained, EC2 Gly (20 μM), wild-type α2
T1 sequence (P22771 28-452): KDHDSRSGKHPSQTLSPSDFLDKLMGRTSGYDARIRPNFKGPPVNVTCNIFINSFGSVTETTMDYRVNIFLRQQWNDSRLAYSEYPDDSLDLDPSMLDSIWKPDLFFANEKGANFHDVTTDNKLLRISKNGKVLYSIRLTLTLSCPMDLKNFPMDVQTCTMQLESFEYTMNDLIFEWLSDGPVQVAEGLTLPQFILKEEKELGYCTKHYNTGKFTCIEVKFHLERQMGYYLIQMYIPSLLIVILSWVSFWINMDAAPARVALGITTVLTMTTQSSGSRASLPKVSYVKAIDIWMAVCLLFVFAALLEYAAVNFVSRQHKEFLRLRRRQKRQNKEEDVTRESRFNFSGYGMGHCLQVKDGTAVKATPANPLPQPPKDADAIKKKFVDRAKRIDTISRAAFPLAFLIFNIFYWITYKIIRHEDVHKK

[1] = molecular target: T2, S296A mutant human 5-HT3A receptor (Homo sapiens, UniProt P46098, S319A); type: cell-based; details: 0.1 μM AEA, vs wild-type
T2 sequence (P46098 24-478 S319A): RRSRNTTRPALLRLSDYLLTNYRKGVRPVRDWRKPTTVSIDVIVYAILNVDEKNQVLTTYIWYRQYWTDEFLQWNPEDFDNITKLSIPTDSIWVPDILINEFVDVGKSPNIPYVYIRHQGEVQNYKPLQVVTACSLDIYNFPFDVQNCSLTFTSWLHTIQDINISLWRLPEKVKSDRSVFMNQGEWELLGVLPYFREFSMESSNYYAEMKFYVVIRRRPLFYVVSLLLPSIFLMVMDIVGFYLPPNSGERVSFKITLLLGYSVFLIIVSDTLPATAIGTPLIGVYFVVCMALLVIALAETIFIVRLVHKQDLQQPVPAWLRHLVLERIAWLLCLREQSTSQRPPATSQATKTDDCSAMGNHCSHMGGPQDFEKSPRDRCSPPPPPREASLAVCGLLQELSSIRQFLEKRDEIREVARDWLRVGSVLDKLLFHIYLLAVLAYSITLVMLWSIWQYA
How it was run: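 Human 5-HT3A receptors (wild-type or point mutant made by site-directed mutagenesis) transfected into HEK-293 cells. Cells recorded 2 d later, trypsin/EDTA-treated 2 h before, lifted, superfused with HEPES-buffered saline (pH 7.4). Whole-cell, CsCl pipette, −60 mV, 20–22°C. 5-HT 30 μM pulses before, during and after continuous 5 min test compound (0.1 μM) incubation; 5–7 cells, mean ± SE.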

CB1 receptors = details: read-out: binding affinity (Ki) for CB1 receptors; ref Pertwee, 2000; cited from earlier work
α1β1 GlyRs = α1β1 GlyRs (Homo sapiens, UniProt P23415); type: cell-based
α1β1 GlyRs, sequence (P23415 29-457): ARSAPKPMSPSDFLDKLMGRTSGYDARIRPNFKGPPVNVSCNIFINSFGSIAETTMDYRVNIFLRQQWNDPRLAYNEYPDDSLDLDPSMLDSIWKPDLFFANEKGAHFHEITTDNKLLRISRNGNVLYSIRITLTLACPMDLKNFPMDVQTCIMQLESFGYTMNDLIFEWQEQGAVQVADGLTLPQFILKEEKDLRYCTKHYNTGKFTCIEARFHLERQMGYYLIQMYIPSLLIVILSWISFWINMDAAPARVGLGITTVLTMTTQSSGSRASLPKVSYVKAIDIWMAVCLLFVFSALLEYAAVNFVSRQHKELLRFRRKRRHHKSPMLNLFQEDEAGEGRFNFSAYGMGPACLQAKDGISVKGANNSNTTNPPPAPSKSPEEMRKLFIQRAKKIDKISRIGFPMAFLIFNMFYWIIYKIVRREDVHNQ
α1β1 GlyRs, sequence (P48167 23-497 partner): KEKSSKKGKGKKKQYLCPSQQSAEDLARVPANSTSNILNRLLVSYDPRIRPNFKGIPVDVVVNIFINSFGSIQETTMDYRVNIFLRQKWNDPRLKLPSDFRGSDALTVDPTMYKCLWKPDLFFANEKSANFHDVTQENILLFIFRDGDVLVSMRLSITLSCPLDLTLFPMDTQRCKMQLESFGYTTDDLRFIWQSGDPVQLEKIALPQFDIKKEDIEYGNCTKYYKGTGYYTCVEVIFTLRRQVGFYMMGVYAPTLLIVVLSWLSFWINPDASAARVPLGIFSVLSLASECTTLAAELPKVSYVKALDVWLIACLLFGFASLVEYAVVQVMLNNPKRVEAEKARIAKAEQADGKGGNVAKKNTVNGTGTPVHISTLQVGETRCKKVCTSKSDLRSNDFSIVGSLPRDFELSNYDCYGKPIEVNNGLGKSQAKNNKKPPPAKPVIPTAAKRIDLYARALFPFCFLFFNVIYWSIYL

[2] = molecular target: T3, G254A mutant human α1 GlyR (Homo sapiens, UniProt P23415, G282A); assay: Whole-cell patch-clamp of IGly in HEK-293 cells expressing G254A mutant α1 GlyRs; type: cell-based; details: AEA 5 min sustained incubation
T3 sequence (P23415 29-457 G282A): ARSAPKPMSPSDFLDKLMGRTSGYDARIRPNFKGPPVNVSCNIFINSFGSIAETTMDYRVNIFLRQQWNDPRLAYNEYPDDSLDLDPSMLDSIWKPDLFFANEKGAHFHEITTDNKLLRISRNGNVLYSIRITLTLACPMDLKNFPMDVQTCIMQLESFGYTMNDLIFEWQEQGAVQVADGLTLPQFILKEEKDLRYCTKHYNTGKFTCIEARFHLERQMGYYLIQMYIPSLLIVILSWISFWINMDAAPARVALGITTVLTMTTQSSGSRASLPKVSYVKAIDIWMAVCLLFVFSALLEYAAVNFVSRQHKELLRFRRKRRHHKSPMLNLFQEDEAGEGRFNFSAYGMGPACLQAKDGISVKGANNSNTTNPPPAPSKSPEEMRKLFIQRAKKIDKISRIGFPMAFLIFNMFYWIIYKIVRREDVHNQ

S307A mutant rat α3 GlyR = molecular target: T4, S307A mutant rat α3 GlyR (Rattus norvegicus, UniProt P24524, S329A); assay: Whole-cell patch-clamp of IGly in HEK-293 cells expressing S307A mutant α3 GlyRs; type: cell-based; details: 10 μM AEA, 5 min sustained, EC2 Gly (100 μM)
T4 sequence (P24524 34-464 S329A): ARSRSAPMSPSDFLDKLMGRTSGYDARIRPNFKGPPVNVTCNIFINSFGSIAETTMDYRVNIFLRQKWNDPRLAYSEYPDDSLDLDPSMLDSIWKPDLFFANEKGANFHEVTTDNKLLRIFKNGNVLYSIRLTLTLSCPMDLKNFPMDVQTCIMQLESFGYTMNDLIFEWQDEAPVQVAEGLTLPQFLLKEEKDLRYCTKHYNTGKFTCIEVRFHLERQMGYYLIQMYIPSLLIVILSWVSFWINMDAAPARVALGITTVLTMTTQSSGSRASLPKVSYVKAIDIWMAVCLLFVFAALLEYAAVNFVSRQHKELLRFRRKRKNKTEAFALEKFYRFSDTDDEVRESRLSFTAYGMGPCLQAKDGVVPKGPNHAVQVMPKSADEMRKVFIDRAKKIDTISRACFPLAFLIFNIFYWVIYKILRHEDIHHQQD

SMILES: CCCCC/C=C\C/C=C\C/C=C\C/C=C\CCCC(=O)NCCO [AEA, anandamide]
- average percentage potentiation of IGly (rat α2 GlyR): 127 ± 37%
- effect of S296A mutation on AEA-induced inhibition of 5-HT-activated current [1]: did not significantly alter
- Ki (CB1 receptors): 0.061 to 0.543 µM
- time to maximal potentiation of IGly (α1β1 GlyRs; 1 μM AEA sustained application, α1β1 heteromeric): 5 min
- average percentage potentiation of IGly (α1β1 GlyRs; 1 μM AEA, 5 min sustained application, EC2 Gly, α1β1 (Fig. 1C)): 85 ± 12%
- AEA-induced potentiation of IGly [2]: 597 ± 77%
- AEA-induced potentiation of IGly (S307A mutant rat α3 GlyR): 249 ± 48%
